Results as given in ChEMBL document CHEMBL3108674, “6-Alkoxy-5-aryl-3-pyridinecarboxamides, a new series of bioavailable cannabinoid receptor type 1 (CB1) antagonists including peripherally selective compounds” (J Med Chem, 2013).
Each block holds one compound with its values, some of them ahead of it. Active and inactive are the calls of the source. The rule behind the calls is not given here.

Tests used:
Hepatocyte = assay: Intrinsic clearance in rat hepatocytes at 10 uM by LC-MS/MS analysis; assay type: ADME, cell-based
[1] = Cmax in rat plasma at 7.9 mg/kg, po; assay type: ADME, organism-based; parameters: dose 7.9 mg/kg, route oral
Rattus norvegicus [2] = assay: Reduction in body fat content in high fat diet-fed Sprague-Dawley rat at 30 mg/kg, po qd after 24 days; assay type: functional, organism-based; parameters: dose 30 mg/kg
Procedure, shortened: (§1)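 Diet-induced obese Sprague-Dawley rats (high responders), single-housed, groups of n = 9 matched for body weight and MRS body fat; drug given as food admix for 24 days alongside pair-fed groups; body weight and food intake measured daily; body fat by MRS; plasma leptin by ELISA; mean ± SEM, ANOVA with Dunnett's test versus vehicle.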

[3] = Clearance in rat at 1 mg/kg, iv; assay type: ADME, organism-based; parameters: dose 1 mg/kg, route intravenous; conditions: in vivo
[4] = Cmax in Sprague-Dawley rat plasma at 30 mg/kg, po qd after 10 days by LC-MS/MS analysis; assay type: ADME, organism-based; parameters: dose 30 mg/kg, route oral
Procedure, shortened: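 Male Sprague-Dawley rats (n = 3 per compound) given 30 mg/kg/day as feed admix for 10 days; jugular vein catheter implanted 4 days before sampling; on day 10 switched to drug-free high fat chow, then serial K3EDTA blood samples over 24 h; plasma drug levels by LC-MS.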

Plasma [5] = assay: Maximum unbound fraction in rat plasma at 7.9 mg/kg, po; assay type: ADME, organism-based; parameters: dose 7.9 mg/kg, route oral; conditions: in vivo
Rattus norvegicus [6] = assay: Increase of insulin sensitivity in high fat diet-fed Sprague-Dawley rat assessed as decrease in insulin AUC at 30 mg/kg, po qd administered for 24 days followed by glucose challenge by oral glucose tolerance test; assay type: functional, organism-based; parameters: dose 30 mg/kg
Rattus norvegicus [7] = organism: Rattus norvegicus; assay: Reduction in body weight gain in high fat diet-fed Sprague-Dawley rat at […]; assay type: functional, organism-based
Liver microsome = assay: Clearance in rat liver microsomes at 2 uM by LC-MS/MS analysis; assay type: ADME
Procedure, shortened: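 Rat liver microsomes at 0.5 mg/mL were incubated with 2 μM compound (final) and an NADPH-regenerating system. Aliquots were taken at 1, 3, 6, 9, 15, 25, 35 and 45 min and quenched in acetonitrile containing internal standard. Depletion was measured by LC-MS/MS. Clmic = −slope × 1000 / protein concentration (mg/mL), not corrected for microsomal protein binding.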

Cannabinoid receptor 1 = Cannabinoid receptor 1 (Homo sapiens, UniProt P21554); assay: Antagonist activity at human CB1 receptor overexpressed in HEK cells assessed as [35S]GTPgamma binding after 1 hr by liquid scintillation counting analysis; assay type: functional, cell-based, HEK293
Sequence of Cannabinoid receptor 1 (P21554 whole entry): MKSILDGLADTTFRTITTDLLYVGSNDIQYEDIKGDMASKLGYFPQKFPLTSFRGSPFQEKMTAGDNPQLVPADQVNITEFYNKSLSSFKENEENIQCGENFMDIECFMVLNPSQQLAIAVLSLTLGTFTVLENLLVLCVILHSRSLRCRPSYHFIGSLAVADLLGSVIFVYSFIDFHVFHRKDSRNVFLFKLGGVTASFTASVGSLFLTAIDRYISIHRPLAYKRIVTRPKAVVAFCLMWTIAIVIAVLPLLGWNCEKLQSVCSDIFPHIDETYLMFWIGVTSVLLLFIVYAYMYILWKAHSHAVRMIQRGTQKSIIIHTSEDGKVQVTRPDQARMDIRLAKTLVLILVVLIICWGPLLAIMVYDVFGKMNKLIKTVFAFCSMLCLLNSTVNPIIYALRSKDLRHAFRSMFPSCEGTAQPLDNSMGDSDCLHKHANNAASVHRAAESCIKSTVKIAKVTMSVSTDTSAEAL

[8] = Tmax in rat plasma at 7.9 mg/kg, po; assay type: ADME, organism-based; parameters: dose 7.9 mg/kg, route oral
[9] = Volume of distribution at steady state in rat at 1 mg/kg, iv; assay type: ADME, organism-based; parameters: dose 1 mg/kg, route intravenous; conditions: in vivo, read-out: Vdss
[10] = Drug uptake in Sprague-Dawley rat brain at 30 mg/kg, po qd after 10 days by LC-MS/MS analysis; assay type: ADME, organism-based; parameters: dose 30 mg/kg, route oral; conditions: read-out: Drug uptake
Rattus norvegicus [11] = assay: Maximum unbound fraction in rat at 7.9 mg/kg, po; assay type: ADME, organism-based; parameters: dose 7.9 mg/kg, route oral; conditions: in vivo
Cannabinoid receptor 2 = Cannabinoid receptor 2 (Homo sapiens, UniProt P34972); assay: Displacement of [3H]CP55940 from human CB2 receptor expressed in CHOK1 cells after 1 hr by liquid scintillation counting analysis; assay type: cell-based, CHO-K1
Sequence of Cannabinoid receptor 2 (P34972 whole entry): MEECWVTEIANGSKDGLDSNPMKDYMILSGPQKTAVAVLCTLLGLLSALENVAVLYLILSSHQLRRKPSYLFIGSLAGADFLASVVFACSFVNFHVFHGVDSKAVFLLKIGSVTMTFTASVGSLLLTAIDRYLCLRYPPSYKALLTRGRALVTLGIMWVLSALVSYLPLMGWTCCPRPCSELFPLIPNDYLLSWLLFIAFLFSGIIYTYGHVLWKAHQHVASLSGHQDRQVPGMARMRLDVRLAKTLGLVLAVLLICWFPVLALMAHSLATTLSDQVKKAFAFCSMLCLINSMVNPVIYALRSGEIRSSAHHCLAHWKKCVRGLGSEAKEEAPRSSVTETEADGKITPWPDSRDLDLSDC
Procedure, shortened: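 Membranes from butyrate-treated (5 mM, 24 h) CHO-K1 cells stably expressing human CB2, incubated with 0.3 nM [3H]CP55940 and increasing ligand concentrations, 60 min, 30 °C, pH 7.4 Tris buffer with 0.1% fatty acid-free BSA and 1% DMSO; nonspecific binding with 10 μM CP55940; filtration, scintillation counting; tested in triplicate.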

[12] = Plasma protein binding in rat; assay type: ADME, cell-free; conditions: read-out: PPB (converted)
[13] = Oral bioavailability in rat at 7.9 mg/kg; assay type: ADME, organism-based; conditions: in vivo
Rattus norvegicus [14] = assay: Reduction of leptin level in high fat diet-fed Sprague-Dawley rat plasma at 30 mg/kg, po qd after 24 days by ELISA; assay type: functional, organism-based; parameters: dose 30 mg/kg; procedure, shortened: as §1
[15] = Ratio of drug level in Sprague-Dawley rat brain to plasma at 30 mg/kg, po qd after 10 days by LC-MS/MS analysis; assay type: ADME, organism-based; parameters: dose 30 mg/kg, route oral; conditions: brain and plasma, read-out: BPR
[16] = Ratio of drug level in brain to plasma in rat; assay type: ADME; conditions: brain and plasma, read-out: BPR
[17] = Tmax in rat plasma at 10 mg/kg, po; assay type: ADME, organism-based; parameters: dose 10 mg/kg, route oral
Procedure, shortened: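 Single oral dose of 10 mg/kg in rats. Plasma concentrations followed over time, and time to peak plasma level (h) read from the profile.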

[18] = Volume of distribution at steady state in iv dosed rat; assay type: ADME, organism-based; conditions: in vivo, read-out: Vdss
[19] = Tmax in po dosed rat plasma; assay type: ADME, organism-based
Procedure, shortened: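 Single-dose rat PK study: compound given orally at 7.9 or 9 mg/kg, depending on compound. Plasma exposure followed over time, and Tmax (h) taken from the plasma concentration–time profile.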

[20] = Cmax in rat plasma at 10 mg/kg, po; assay type: ADME, organism-based; parameters: dose 10 mg/kg, route oral
Procedure, shortened: (§2)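 Single-dose oral PK in rats at 10 mg/kg, measuring peak plasma concentration. The maximum unbound level was given alongside rat plasma protein binding (%).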

Plasma [21] = assay: Maximum unbound fraction in rat plasma at 10 mg/kg, po; assay type: ADME, organism-based; parameters: dose 10 mg/kg, route oral; conditions: in vivo; procedure, shortened: as §2
[22] = Oral bioavailability in rat; assay type: ADME, organism-based; conditions: in vivo
Procedure, shortened: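 Bioavailability from rat single-dose PK, comparing oral dosing (10, 7.9 or 9 mg/kg, depending on compound) with intravenous dosing.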

Rattus norvegicus [23] = assay: Maximum unbound fraction in rat at 10 mg/kg, po; assay type: ADME, organism-based; parameters: dose 10 mg/kg, route oral; conditions: in vivo; procedure, shortened: as §2
Rattus norvegicus [24] = assay: Increase of insulin sensitivity in high fat diet-fed Sprague-Dawley rat assessed as decrease in insulin AUC at 10 mg/kg, po qd administered for 24 days followed by glucose challenge by oral glucose tolerance test; assay type: functional, organism-based; parameters: dose 10 mg/kg
[25] = Clearance in iv dosed rat; assay type: ADME, organism-based; conditions: in vivo

SMILES: O=C(N[C@@H]1CCCC[C@H]1O)c1cnc(OCC2CC2)c(-c2ccc(Cl)cc2)c1
- CLH (Hepatocyte): 3.3 µL/min
- Cmax [1]: 729 ng/mL
- Activity (Rattus norvegicus [2]): Active
- clearance [3]: 7.4 mL/min/kg
- Cmax [4]: 1020 ng/mL
- Cp(f)max (Plasma [5]): < 11 ng/mL
- Activity (Rattus norvegicus [6]): Active
- Activity (Rattus norvegicus [7]): Active
- CLH (Liver microsome): 64 µL/min/mg
- EC50 (Cannabinoid receptor 1): 3.9 nM
- Tmax [8]: 1.9 h
- Vd [9]: 1.8 L/kg
- concentration at 240 h [10]: 1400 ng/g
- fCmax (Rattus norvegicus [11]): < 28 nM
- Ki (Cannabinoid receptor 2): > 7000 nM
- fraction unbound [12]: < 0.016
- bioavailability [13]: 23%
- Activity (Rattus norvegicus [14]): Active
- Kp at 240 h [15]: 1.3
- Kp [16]: 0.7

- Tmax [17]: 1.5 h
- Vd [18]: 11.5 L/kg
- Tmax [19]: 1 h
- Cmax [20]: 244 ng/mL
- Cp(f)max (Plasma [21]): 0.83 ng/mL
- bioavailability [22]: 12%
- fCmax (Rattus norvegicus [23]): 1.8 nM
- fraction unbound [12]: 0.003
- Kp [16]: 3
- clearance [25]: 17 mL/min/kg
SMILES: Cc1c(C(=O)NN2CCCCC2)nn(-c2ccc(Cl)cc2Cl)c1-c1ccc(Cl)cc1 [RIMONABANT]
- Activity (Rattus norvegicus [24]): Active
